Screening data from PubChem BioAssay.
SENP8 block-1 = SENP8 protease inhibition | purified SENP8, Z-RLRGG-aminoluciferin cleavage, luminescence | inhibition, % at 10 µM | hit rate 1.2% among 330,000; in the data active = inhibition above about 50%
Target sequence (Q96LD8 whole entry, looked up): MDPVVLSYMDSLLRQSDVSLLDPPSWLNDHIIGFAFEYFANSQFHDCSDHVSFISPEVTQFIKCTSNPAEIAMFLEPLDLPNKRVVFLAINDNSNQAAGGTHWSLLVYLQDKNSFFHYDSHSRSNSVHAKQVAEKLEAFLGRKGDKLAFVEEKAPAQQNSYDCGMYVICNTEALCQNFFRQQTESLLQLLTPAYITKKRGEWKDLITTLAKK
SENP7 inh = inhibitors of human SENP7 protease | hit rate 1.5% among 330,000 | AID 434973 | inhibition, % at 5 µM | recombinant SENP7, Z-RLRGG-aminoluciferin luminescence, 40 min | Q9BQF6;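 active = inhibition above about 50% at the single test dose, limit read from the data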;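 also: plate controls were DMSO with enzyme for no effect and no enzyme buffer wells for full effect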
Target sequence (Q9BQF6 706-1050 limits assumed): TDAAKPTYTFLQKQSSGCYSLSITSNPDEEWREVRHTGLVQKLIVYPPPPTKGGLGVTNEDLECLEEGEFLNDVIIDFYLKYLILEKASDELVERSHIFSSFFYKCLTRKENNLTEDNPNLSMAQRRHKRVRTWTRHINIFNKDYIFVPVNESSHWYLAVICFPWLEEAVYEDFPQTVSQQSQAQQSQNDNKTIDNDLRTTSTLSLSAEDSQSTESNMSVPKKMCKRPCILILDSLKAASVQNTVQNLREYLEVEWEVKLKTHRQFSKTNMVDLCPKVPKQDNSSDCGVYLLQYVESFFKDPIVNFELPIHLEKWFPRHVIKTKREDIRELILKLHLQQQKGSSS
SENP1 inh = blocks the human SENP1 SUMO protease catalytic domain. Q9P0U3. recombinant SENP1 catalytic domain, CyPet-SUMO1-YPet FRET cleavage. inhibition, % at 10 µM. hit rate 0.21% among 360,000. AID 624204;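 active = inhibition at least 30% at 10 µM, raw YFP signal under a set limit, fluorescence ratio 0.5 to 1.5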;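 also: 0% = enzyme with DMSO and 100% = no enzyme wells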
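Assay system – human recombinant His6-tagged SENP1 catalytic domain enzyme · Input – SENP1 enzyme, 20 pM final · Buffer or medium – Tris pH 8 buffer plus EDTA, NaCl, BME, BSA, NP40, catalase · Schedule – 50 min reaction at room temperature · Technique – FRET read of cyan and yellow fluorescence · Control set – no-enzyme wells low, DMSO-plus-enzyme wells high control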
HSP90 inh = HSP90 refolding inhibition in rabbit reticulocyte lysate. luciferase refolding luminescence, 3 h. inhibition, % at 5.6 µM. hit rate 0.91% among 290,000. AID 1789;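 active = inhibition above the screen-wide mean plus 3 SD, computed separately per campaign, cut at about 16% in these data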;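 also: 0% = DMSO wells and 100% = 60 µM geldanamycin wells; inhibitors lower the luminescence because luciferase stays unfolded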
SENP8 block-2 = SENP8 (human) protease inhibition | Q96LD8 | recombinant SENP8, Nedd8 substrate fluorescence | inhibition, % at 20 µM | hit rate 0.64% among 360,000 | AID 602440; in the data active = inhibition mostly above about 40%, no sharp cut-off; inactive = mostly below about 27%
SENP6 block = blocks the human protease SENP6; Q9GZR1; Recombinant SENP6 catalytic domain, aminoluciferin luminescence; inhibition, % at 10 µM; hit rate 1.8% among 330,000; AID 2599;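 active = inhibition above about 50% at the single tested dose, limit read from the data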;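 also: plate controls were DMSO wells with enzyme for no effect and DMSO wells lacking enzyme for full effect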
SENP8 inh conf = confirmation of human SENP8 protease inhibitors; shares compounds with SENP8 block-2; purified SENP8, Nedd8-AMC/pro-Nedd8 cleavage fluorescence, 30 min; inhibition, % at 25 µM; hit rate 15% among 1,400; AID 624319; in the data active = inhibition mostly above about 39%, no sharp cut-off; inactive = mostly below about 34%
* marks the source's active call; other numbers are inactive results; ! = a repeat was not active. The list is not random: actives were taken first. Their share in the collection is about 2.9%.

Screening CC(=O)N(O)CCCCCNC(=O)CCC(=O)N(O)CCCCCNC(=O)CCC(=O)N(O)CCCCCN returned SENP8 block-1 1, SENP7 inh 4, SENP1 inh 2, HSP90 inh 0, SENP8 block-2 50*!, SENP6 block -2 and SENP8 inh conf 19.
For N=c1oc2ccc(Br)cc2cc1C(=O)NCc1ccccc1 the results were SENP8 block-1 1, SENP7 inh -2, SENP1 inh -9, HSP90 inh -1, SENP8 block-2 -3 and SENP6 block -13.
`COCCNC(=S)N/N=C/c1ccc([N+](=O)[O-])cc1` gave SENP8 block-1 -7, SENP7 inh -3, SENP1 inh 0, HSP90 inh 2, SENP8 block-2 43*, SENP6 block -21 and SENP8 inh conf 23.
O=C(NCCc1ccccc1)C1CCCN(c2cnccn2)C1 (stereo not drawn) was read as SENP8 block-1 -6, SENP7 inh -16, SENP1 inh 0, HSP90 inh 0, SENP8 block-2 -366 and SENP6 block -4.
For O=C(O)c1c(N2CCCCC2)ccc([N+](=O)[O-])c1N1CCCCC1 the results were SENP8 block-1 -2, SENP7 inh 7, SENP1 inh 1, HSP90 inh 2, SENP8 block-2 40*, SENP6 block -4 and SENP8 inh conf 23.
`C[C@@H]1CN(C(=O)c2nc3ccc(Cl)cn3c2CN2CCc3sccc3C2)C[C@H](C)O1` gave SENP8 block-1 4, SENP7 inh -4, SENP1 inh -11, HSP90 inh 3, SENP8 block-2 43*, SENP6 block 8 and SENP8 inh conf 21.
For COC(=O)Cc1ccc(OC2(C)CCN(Cc3ccc(-c4ccccn4)cc3)C2)cc1 (stereo not drawn) the results were SENP1 inh -2 and SENP8 block-2 19.
Cc1cc([N+](=O)[O-])nn1CCCC(=O)N1CCN(c2ccccc2)CC1 was read as SENP8 block-1 2, SENP7 inh 1, SENP1 inh -3, HSP90 inh 5, SENP8 block-2 41*, SENP6 block 7 and SENP8 inh conf 9.
For Cc1[nH][nH]c(=O)c1C(c1cc(Br)ccc1O)c1c(C)[nH][nH]c1=O the results were SENP8 block-1 4, SENP7 inh 4, SENP1 inh -3, HSP90 inh 2, SENP8 block-2 42*, SENP6 block 15 and SENP8 inh conf 39.
`COc1ccccc1NC(=O)CSC(N)=O` gave SENP8 block-1 -4, SENP7 inh -4, SENP1 inh 2, HSP90 inh -5, SENP8 block-2 46*, SENP6 block -10 and SENP8 inh conf 17.
Screening C[C@H](CO)N1C[C@H](C)[C@@H](CN(C)S(=O)(=O)c2cn(C)cn2)Oc2ccc(NC(=O)C3CCCCC3)cc2C1=O returned SENP8 block-1 -13, SENP7 inh -4, SENP1 inh 0, SENP8 block-2 9 and SENP6 block -9.
For CC(C)=CCc1cc([C@@H]2COc3c(ccc4c3C=CC(C)(C)O4)C2)c(O)cc1O the results were SENP8 block-1 -1, SENP7 inh 4, SENP1 inh -4, SENP8 block-2 48*, SENP6 block -9 and SENP8 inh conf 24.
CCN(CC)S(=O)(=O)c1cc([N+](=O)[O-])ccc1NNC(=O)Nc1ccccc1OC was read as SENP8 block-1 -1, SENP7 inh 2, SENP1 inh 1, HSP90 inh -1, SENP8 block-2 51*, SENP6 block -3 and SENP8 inh conf 25.
Screening Cc1ccc(S(=O)(=O)N2CCCC2)cc1C(=O)NCc1ccccc1CN1CCCC1 returned SENP8 block-1 -10, SENP7 inh -12, SENP1 inh -1, SENP8 block-2 16 and SENP6 block -15.
For C[C@@H]1CN(Cc2nc(-c3cccs3)no2)C[C@H](C)O1 the results were SENP8 block-1 -11, SENP7 inh -13, SENP1 inh -1, HSP90 inh 2, SENP8 block-2 42*, SENP6 block 1 and SENP8 inh conf -6.
CCCC(=O)Nc1nc2ccc(C(=O)OCC)cc2s1 was read as SENP8 block-1 1, SENP7 inh -7, SENP1 inh -11, HSP90 inh 7, SENP8 block-2 -4 and SENP6 block -1.
For CCc1ccc(N2C(=O)C(Cl)=C(N3CCCCCC3)C2=O)cc1 the results were SENP8 block-1 -3, SENP7 inh 4, SENP1 inh 25, HSP90 inh 3, SENP8 block-2 21 and SENP6 block 21.
O=C(O)c1cccc(C(=O)O)c1 was read as SENP8 block-1 -17, SENP7 inh 12, SENP1 inh 1, HSP90 inh -1, SENP8 block-2 45*, SENP6 block -9 and SENP8 inh conf 12.
`COc1ccc2cc3[n+](cc2c1OC)CCc1cc2c(cc1-3)OCO2` gave SENP8 block-1 9, SENP7 inh 10, SENP1 inh 28, HSP90 inh -4, SENP8 block-2 53*!, SENP6 block 4 and SENP8 inh conf 32.
`OC(c1ccc(F)cc1)c1ncc(-c2cccc3ccccc23)[nH]1` (stereo not drawn) gave SENP1 inh -3 and SENP8 block-2 -375.
Screening O=[N+]([O-])c1cc([N+](=O)[O-])c2n[nH]c(-c3ccccc3)c2c1 returned SENP8 block-1 6, SENP7 inh 5, SENP1 inh 6, HSP90 inh -3, SENP8 block-2 35*, SENP6 block -11 and SENP8 inh conf 8.
`O=c1[nH]n2c(=O)c3c([nH]c2c1N=Nc1cccc(C(F)(F)F)c1)CCCC3` gave SENP8 block-1 -6, SENP7 inh -6, SENP1 inh 4, HSP90 inh 4, SENP8 block-2 56*, SENP6 block 5 and SENP8 inh conf 24.
`COc1ccc(CC(N)c2csc(Nc3nc(C)cnc3C)n2)cc1` (stereo not drawn) gave SENP1 inh -9 and SENP8 block-2 -88.
`CCNC(=O)NC(=O)C(C)Sc1nc2ccccc2n1CC(C)C` (stereo not drawn) gave SENP8 block-1 2, SENP7 inh 1, SENP1 inh 1, HSP90 inh -1, SENP8 block-2 42*, SENP6 block -1 and SENP8 inh conf 13.
Screening CS(=O)(=O)N(CC(=O)N1CCN(Cc2ccccc2)CC1)c1cccc(F)c1 returned SENP8 block-1 -6, SENP7 inh -5, SENP1 inh 0, HSP90 inh -2, SENP8 block-2 7 and SENP6 block 5.
COc1ccccc1CNC(=O)COC(=O)Cn1cnc2c1c(=O)n(C)c(=O)n2C was read as SENP1 inh 0 and SENP8 block-2 15.
CCCCNC(=O)C1(C)CCCCN1C(=O)c1ccc2sccc2c1 (stereo not drawn) was read as SENP1 inh -1 and SENP8 block-2 16.
